The values that follow come from ChEMBL document CHEMBL1128324, “Synthesis and antitumor activity of 4- and 5-substituted derivatives of isoquinoline-1-carboxaldehyde thiosemicarbazone” (1995).

One may read the T/C as the result in the treated group divided by that in the control group, in per cent.

Several values for one entry are separate records, joined by “and”; a condition that tells them apart may be missing. Identical values can stand only once.

What all share (type): functional
One test is filed under the species Bos taurus. Kind of test: Effect on rate of glucuronidation of the hydroxyl group by bovine UDP-glucuronyltransferase. In outline: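 UDP formed during glucuronidation was measured by a coupled enzymatic assay, and the rate was calculated from NADH absorbance using an extinction coefficient of 6.22 × 10^6 cm2 mol-1. Test agents were dissolved in DMSO at final concentrations of 0.5 mM (hydroxyl-substituted pyridines) and 0.1 mM (hydroxyl-substituted isoquinolines). Model compounds lacking the thiosemicarbazone group were used because thiosemicarbazones interfere with the absorbance.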

The species named for test [1] is Mus musculus. The test is described as follows: The compound was tested for antineoplastic activity on the survival time of mice bearing L1210 leukemia. Optimum daily dosage of the compound.
The species entered for test [2] is Mus musculus. The test is described as follows: The compound was tested for antineoplastic activity on the survival time of mice bearing L1210 leukemia. Average weight change of mice from onset to termination of therapy. In outline: (§1)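 CD2F1 mice bearing L1210 leukemia, 5-10 per group. Drug was given ip as a suspension twice daily (about 12 h apart) for 6 consecutive days, starting 24 h after tumor implantation. Mean survival counts only mice dying before day 60. Survivors beyond 60 days are scored as long-term. Body-weight change is measured from the start to the end of therapy.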

The species named for test [3] is Mus musculus. The test is described as follows: antineoplastic activity on the survival time of mice bearing L1210 leukemia. Average weight change of mice from onset to termination of drug treatment. In short, it runs like this: (§2)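 L1210 leukemia-bearing CD2F1 mice, 5-10 per group, received the drug as an ip suspension once daily for 6 consecutive days, starting 24 h after tumor implantation. %T/C is treated over control survival time ×100. Average weight change is measured from the onset to the termination of treatment.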

The species entered for test [4] is Mus musculus. Kind of test: The compound was tested for antineoplastic activity on the survival time of mice bearing L1210 leukemia.% T/C represents the ratio of the survival time of treated to control mice * 100.
For test [5], the species on record is Mus musculus. Kind of test: antineoplastic activity on the survival time of mice bearing L1210 leukemia.% T/C represents the ratio of the survival time of treated to control mice * 100. In outline: as §2
The species entered for test [6] is Mus musculus. The test is described as follows: Survival time of mice(out of 5) bearing L1210 leukemia. Long term survivors are the number of mice that survived for >60 days relative to the total number of treated mice. In short, it runs like this: as §1
For test [7], the species on record is Mus musculus. Kind of test: The compound was tested for antineoplastic activity on the survival time of mice bearing L1210 leukemia. Average survival time includes only those mice that died prior to day 60. In short, it runs like this:
as §1

The species entered for test [8] is Mus musculus. The test is described as follows: antineoplastic activity on the survival time of mice bearing L1210 leukemia. Daily dosage of the compound. In outline: as §2

As for `Cc1ccnc(C)c1O`, the Relative rate in the test listed under Bos taurus worked out at 0.81.

For the molecule `Cc1ccc(O)cn1`, in the test listed under Bos taurus, the Relative rate was 0.59.

`N/C(S)=N/N=C\c1ncc(N)c2ccccc12`: the Dose in the test listed under Mus musculus [1] came out at 40 mg/kg. Further, the Average weight in the test listed under Mus musculus [2] is -7.8%. In the test filed under Mus musculus [3], the Average weight change was 3.2% and 3.6% and 3%. Further, the T/C in the test filed under Mus musculus [4] is 165%; in the test listed under Mus musculus [5] it was 177% and 174% and 162%. In the test filed under Mus musculus [6], this molecule came in with a Long-term survivors of 3. This molecule gave an Average survival in the test filed under Mus musculus [7] of 13.5 days.

In the test listed under Bos taurus, `Cc1ncccc1O` returned a Relative rate of 0.65.

The molecule `Oc1cccc2cnccc12` showed a Relative rate in the test filed under Bos taurus of 0.45.

In the case of `N/C(S)=N/N=C\c1ncc(N2CCOCC2)c2c(N)cccc12`, the Average weight change in the test listed under Mus musculus [3] was 2% and 7.3% and 6.8%. Also, in the test filed under Mus musculus [5], the T/C is 138% and 141% and 149%.

In the case of `CNc1cnc(/C=N\N=C(\N)S)c2ccccc12`, the Average weight change in the test listed under Mus musculus [3] was 1% and 3% and 8%. Also, in the test filed under Mus musculus [5], the T/C is 177% and 159% and 179%.

`Cc1ncc(C)c2c(O)cccc12` had a Relative rate in the test filed under Bos taurus of 0.08.

`Cc1nccc2c(O)cccc12` gave a Relative rate in the test filed under Bos taurus of 1.

In the test filed under Bos taurus, `Cc1cc(C)c(O)cn1` displayed a Relative rate of 1.

As for `NCCNc1cnc(/C=N\N=C(\N)S)c2ccccc12`, the Dose in the test listed under Mus musculus [8] is 60 mg/kg and 40 mg/kg and 20 mg/kg. In addition, the Average weight change in the test filed under Mus musculus [3] is -4.6% and -5%. In addition, the T/C in the test listed under Mus musculus [5] was 145% and 120% and 116%.

`N/C(S)=N/N=C/c1ccc(N)cn1` displayed a Dose in the test listed under Mus musculus [1] of 20 mg/kg. Besides, in the test listed under Mus musculus [2], the Average weight is on record as -7.6%. Besides, the Average weight change in the test filed under Mus musculus [3] was -18% and -2.8% and 0%. Further, the T/C is 234% in the test filed under Mus musculus [4]; 129% and 140% and 138% in the test filed under Mus musculus [5]. In the test filed under Mus musculus [6], the Long-term survivors is on record as 1. Further, the Average survival in the test filed under Mus musculus [7] worked out at 19.2 days.
